# In the library only some 0.77% were active in any assay of this set; here they are far more common.
# hIAP act: increases human intestinal alkaline phosphatase activity; P09923; purified human IAP, CDP-Star luminescence, 30 min; hits give high values; 1 = vehicle-only enzyme, 0 = enzyme-free background; activation factor at 10 µM; 330,000 compounds, 0.16% hits; AID 2524;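 active = activation factor of the enzyme at least 2-fold when tested at 20 µM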
# Target sequence (P09923 whole entry, looked up): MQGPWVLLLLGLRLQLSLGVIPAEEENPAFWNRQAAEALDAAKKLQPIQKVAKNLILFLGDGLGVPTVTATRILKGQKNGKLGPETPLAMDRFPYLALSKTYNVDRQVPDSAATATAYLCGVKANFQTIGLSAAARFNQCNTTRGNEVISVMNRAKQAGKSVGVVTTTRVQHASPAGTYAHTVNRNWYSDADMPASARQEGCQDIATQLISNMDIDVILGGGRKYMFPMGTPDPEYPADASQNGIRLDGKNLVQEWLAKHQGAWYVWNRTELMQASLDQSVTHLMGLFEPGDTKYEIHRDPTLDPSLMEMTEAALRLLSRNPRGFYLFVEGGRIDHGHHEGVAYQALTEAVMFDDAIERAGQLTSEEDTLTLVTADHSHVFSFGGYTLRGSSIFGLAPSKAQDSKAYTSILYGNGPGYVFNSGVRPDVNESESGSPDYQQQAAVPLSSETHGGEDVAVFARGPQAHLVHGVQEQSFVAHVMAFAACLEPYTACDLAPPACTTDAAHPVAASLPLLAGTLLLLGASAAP
# bIAP inh: blocks bovine intestinal alkaline phosphatase activity | purified bovine IAP, CDP-star luminescence, 30 min | inhibition, % at 20 µM | 190,000 tested, under 10 active;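 active = over 50% inhibition of intestinal alkaline phosphatase at 20 µM in the single-dose screen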
#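 Incubation: 30 min reaction at room temperature / Material: purified bovine intestinal alkaline phosphatase (IAP) enzyme / Input: enzyme at 1/65,000,000 dilution / Dosing: 20 µM single dose / Signal: CDP-star luminescence signal / Reagent: CDP-star chemiluminescent phosphatase substrate, 30 µM final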
# hIAP inh: blocks human intestinal alkaline phosphatase. purified IAP, CDP-Star luminescence, 30 min. inhibition, % at 10 µM. 330,000 compounds, 0.12% hits;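 active = inhibition reaching a set limit with compound at 10 µM in the primary screen, cut at about 35% in these data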
# mIAP act: mouse IAP activation | muIAP, CDP-Star luminescence, 30 min; hits give high values; 1 = vehicle-only enzyme signal, 0 = enzyme-free wells | activation factor at 10 µM | 330,000 compounds, 0.24% hits | AID 2805;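 active = activation factor of at least 2 at 20 µM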
#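 Assay system: mouse IAP enzyme; reagent: chemiluminescent substrate CDP-Star; dosing: test compounds delivered from DMSO solution; schedule: 30 min at room temperature; measured by: luminescence from enzymatic CDP-Star hydrolysis; controls: DMSO-only wells and no-enzyme negative control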
# bIAP act: increases bovine intestinal alkaline phosphatase activity; 200,000 compounds, 0.17% hits; activation factor at 20 µM; purified bovine IAP, CDP-star luminescence, 30 min; hits give high values; fold of DMSO-control signal, blank-subtracted;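 active = activation factor of 2 or more at 20 µM, a signal rise over negative controls twice the positive control's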
# mIAP inh: mouse IAP inhibition | AID 2806 | inhibition, % at 10 µM | 330,000 compounds, 0.2% hits | purified mouse IAP, CDP-Star luminescence, 30 min;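 active = inhibition of at least 40% at 10 µM in the primary screen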
# hIAP act confirm: human IAP activation confirmation; shares compounds with hIAP act; purified IAP, CDP-Star luminescence, 30 min; hits give low values; activation (%Activity, negative = activation), % at 8.3 µM; 880 compounds, 10% hits; AID 434926;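 active = at least twofold enzyme activation in any of six single-dose repeats, which the averaged readout prints as negative percent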
# mIAP inh confirm: mouse IAP inhibition confirmation; shares compounds with mIAP inh; purified mouse IAP, CDP-Star luminescence, 30 min; inhibition, % at 10 µM; 11,000 compounds, 4.7% hits; AID 434971;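 active = inhibition of at least 40% at 10 µM in either of the two replicates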
# Hits are given with their value; n = inactive; x = not tested or not shown.
SMILES,hIAP act,bIAP inh,hIAP inh,mIAP act,bIAP act,mIAP inh,hIAP act confirm,mIAP inh confirm
O=C(NNC(=O)C1CCCCC1)c1ccco1,n,n,n,n,n,n,x,x
CC(=O)c1cccc(S(=O)(=O)N2CCC(C(=O)Nc3cccc(C(=O)NC4CC4)c3)CC2)c1,n,x,n,n,x,n,x,x
C=CCn1cc(CN2CCC(C(=O)Nc3cccc(-c4cccc(Cl)c4)c3)CC2)c(C)n1,7.93,x,n,6.48,x,n,n,n
Cc1cc(=O)oc2cc(N3C(=O)CC(Cc4ccccc4)C3=O)ccc12 (centres undefined),n,n,n,n,n,n,x,x
COc1ccc(NCC(=O)N/N=C/C2CCCCC2)cc1,n,x,n,n,x,n,x,x
CCC(=O)c1ccc(OCC(=O)N2CCN(S(=O)(=O)c3ccc(Cl)s3)CC2)cc1,n,x,n,n,x,n,x,x
Cc1c(NC(=S)NC(=O)c2cccc(Cl)c2)c(=O)n(-c2ccccc2)n1C,n,x,n,n,x,n,x,x
O=c1nc2s/c(=C\c3ccco3)c(=O)n2nc1Cc1ccc(F)cc1,n,n,n,n,n,46.3,x,58.1
CCn1ncc(CN2CCC(C(=O)Nc3cccc(-c4cccc(F)c4)c3)CC2)c1C,4.03,x,n,3.47,x,n,n,n
O=C(NN1C(=O)/C(=C/c2ccc(O)cc2)SC1=S)c1ccccc1O,n,x,35.8,n,x,40.1,n,55.7
CC(C)Cn1c(N)c(C(=O)COC(=O)c2ccncc2)c(=O)n(C)c1=O,n,n,n,n,n,n,x,x
CCOc1cccc(CN2CCC(n3nccc3NC(=O)CCCc3ccccc3)CC2)c1,3.5,x,n,2.4,x,n,n,n
O=C(Nc1cccc(-c2cccc(Cl)c2)c1)C1CCN(CC2CCOC2)CC1 (centres undefined),4.11,x,n,3.02,x,n,n,n
C/C(CC(=O)Nc1ccc2ccccc2c1)=N\NC(=O)c1cnccn1,n,n,n,n,n,n,x,x
Cc1c(CN2CCC(C(=O)Nc3cccc(-c4cccc(Cl)c4)c3)CC2)cnn1C,6.44,x,n,5.02,x,n,n,n
O=C(Nc1ccccc1)Nc1ccc2c(c1)CCC2,n,x,n,2.2,x,n,x,n
CCOC(=O)C1Nc2ccc(OC(F)(F)F)cc2C2C=CCC12 (centres undefined),n,x,n,n,x,n,x,x
CC(C)Cc1ccc(CN2CCC(n3nccc3NC(=O)C3CCCC3)CC2)cc1,3.3,x,n,2.4,x,n,n,n
CCOc1ccc(NS(=O)(=O)c2ccc(NS(=O)(=O)c3ccc(SC)cc3)cc2)cc1,n,n,n,n,n,n,x,x
Cc1ccc(Cn2nc(C)c(C(=O)NCC(c3cccs3)N3CCOCC3)c2Cl)cc1 (centres undefined),n,x,n,n,x,n,x,x
Cc1ccc(C(C)NC(=S)NCc2ccc(F)cc2)cc1C (centres undefined),n,x,n,n,x,n,x,x
O=C(NNC(=O)c1ccccc1O)c1cc2ccccc2o1,2.4,x,n,n,x,n,n,x
O=C(NCCN1CCCCC1)c1cc(COc2c(F)cccc2F)on1,n,x,n,n,x,n,x,x
O=c1[nH]c(/C=C\c2ccc(O)c(O)c2)nc(O)c1[N+](=O)[O-],n,x,43.3,n,x,47.8,n,74.9
O=C(CCCc1ccccc1)Nc1ccnn1C1CCN(Cc2ccc(Cl)cc2)CC1,2.9,x,n,2.5,x,n,n,n
SMILES,hIAP act,bIAP inh,hIAP inh,mIAP act,bIAP act,mIAP inh,hIAP act confirm,mIAP inh confirm
CC(NC(=O)Nc1ccccc1)C(c1cccs1)N1CCOCC1 (centres undefined),n,n,n,n,n,n,x,x
Cc1cc(OCC(=O)NNC(=O)c2cnccn2)cc(C)c1Cl,2.1,x,n,n,x,n,n,x
OCc1nc2ccccc2n1CCCCOc1ccccc1,n,x,n,n,x,n,x,x
Cc1nn(C(C)C)c(C)c1CN1CCC(C(=O)Nc2cccc(-c3cccc(F)c3)c2)CC1,11,x,n,4.73,x,n,n,n
COC(=O)/C=C1\N/C(=N/c2nc(C)c3cc(OC)ccc3n2)NC1=O,2.54,x,n,n,x,n,n,x
CS(=O)(=O)c1ccc2c(c1)sc1nc(=O)c(/C=C3/C=CC(=O)C(O)=C3)c(N)n12,n,x,58.5,n,x,74.9,n,85.3
CCN(c1ccccc1)S(=O)(=O)c1ccc(C(=O)N(CCCN(C)C)c2nc3c(C)cccc3s2)cc1,n,x,n,n,x,n,x,x
CC(=O)Oc1cccc(NC(=O)c2ccc3c(c2)C(=O)N(CC(C)C)C3=O)c1,n,x,n,n,x,n,x,x
O=C(c1ccco1)N1CCN(c2nc(-c3ccc(F)cc3)cs2)CC1,2,n,n,n,n,n,n,x
CC(NC(=O)C(=O)c1cn(CC(=O)N2CCOCC2)c2ccccc12)c1ccccc1 (centres undefined),n,x,n,n,x,n,x,x
CC(C)n1cc(CN2CCC(n3nccc3NC(=O)C3CCCC3)CC2)cn1,n,x,n,n,x,n,x,x
CC(=O)O[C@H]1C(=O)[C@@]2(C)[C@H]([C@H](OC(=O)c3ccccc3)[C@]3(O)C[C@H](OC(=O)[C@H](O)[C@@H](NC(=O)c4ccccc4)c4ccccc4)C(C)=C1C3(C)C)[C@]1(OC(C)=O)CO[C@@H]1C[C@@H]2O,n,x,n,n,x,n,x,x
Cc1ccc(NC(=S)NCCN(C2CCCCC2)C2CCCC2)cc1,n,x,n,n,n,n,x,x
CCCn1c(C(O)c2ccc(C)cc2)nc2ccccc21 (centres undefined),n,x,n,n,x,n,x,x
CC(=O)Nc1ccc(NC(=O)COc2ccc(S(=O)(=O)N3CCCC3)cc2)cc1,n,x,n,n,x,n,x,x
CC(=O)Nc1cccc(-c2cc(C)c3cc4c(cc3n2)OCO4)c1,n,x,n,n,x,n,x,x
CC(=O)NNc1ncnc2c1cnn2-c1ccccc1,3.04,n,n,n,n,n,n,x
NCCNc1ccc(C(=O)N2c3ccccc3Sc3ccccc32)cc1[N+](=O)[O-],3.5,x,n,n,x,n,n,x
O=C(O)C(c1ccccc1)N1C(=O)/C(=C\c2ccc(O)c(O)c2)SC1=S (centres undefined),n,x,74.8,n,x,66.9,n,78.6
CCOc1cc(/C=C2/C(=O)ON=C2C)cc(Br)c1O,n,x,38.5,n,x,n,n,x
Cc1ccc(NC(=O)c2ccncc2)cc1[N+](=O)[O-],2.1,n,n,n,n,n,n,x
O=C(NCCc1ccc(Cl)cc1)c1ccc2[nH]c(=O)c(=O)[nH]c2c1,2,x,n,n,x,n,n,x
C/C(=N\Nc1ccc2nncn2n1)c1ccc(Br)s1,n,x,n,n,x,n,x,x
Cc1ccc(NC(=O)C2CC(=O)Nc3nc4ccccc4n32)c(C)c1 (centres undefined),2.69,x,n,3.53,x,n,n,n
Cc1cc(C)nc(Nc2n[nH]c(COc3ccc4ccccc4c3)n2)n1,2,n,n,n,n,n,n,x

# Compound activity deposited in PubChem BioAssay by Sanford-Burnham Center for Chemical Genomics.
